ED50 and Relative potency data for 19 compounds are collected here from ChEMBL document CHEMBL1123276, “Analgetic and antiinflammatory 7-aroylbenzofuran-5-ylacetic acids and 7-aroylbenzothiophene-5-ylacetic acids” (1986).

The structures appear in SMILES notation.

Assay type in all cases: functional
Test [1] has as its system Rattus norvegicus. Briefly: Chronic gastrointestinal erosive activity in male rats by the oral administration was determined. The method in brief: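 Male Cox/SD rats, 190-220 g, acclimated about 1 week. Dosed orally once daily in phosphate-buffered saline (1 mL/100 g) for 7 consecutive days, 5 rats per dose. Food withdrawn on the last dosing day. Killed one day after the last dose, with body weight recorded at start and at sacrifice. Stomach and small intestine scored blind for lesions.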

Test [2] relates to Mus musculus. Briefly: Inhibition of phenylquinone -induced writhing in male mice by p.o. administration 20 min prior to i.p. phenylquinone (relative to aspirin). The method in brief: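 Male mice, 18-20 g, dosed orally in the same aqueous saline/CMC/polysorbate 80/benzyl alcohol vehicle 20 min before intraperitoneal phenylquinone. Writhing observed for 10 min. Potency vs aspirin derived from dose-response curves by analysis of variance. Eight mice per dose group.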

Test [3] is filed under the species Mus musculus. The test is described as follows: Dose required for the inhibition of phenylquinone-induced writhing in male mice.
The subject of test [4] is Rattus norvegicus. The test is described as follows: Anti-inflammatory activity against carrageenan-induced paw edema in female rats relative to phenylbutazone by p.o. administration. The method in brief: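 Test agents given in saline/0.5% carboxymethylcellulose/0.4% polysorbate 80/0.9% benzyl alcohol aqueous vehicle. Rats killed 4 h after dosing, and both hindpaws excised and weighed. Potency vs phenylbutazone taken from dose-response plots of mean % weight increase of treated over untreated paw. Six rats per dose, at least four doses, linear parallel curves, analysis of variance.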

The term ED50 denotes the midpoint of the dose-response relation. Read a high ED50 as a need for a large dose. As for `Cc1cc(CC(=O)O)n(C)c1C(=O)c1ccc(Cl)cc1` [ZOMEPIRAC], the ED50 was 10 mg/kg in the test on Rattus norvegicus [1] (Rattus norvegicus, po) and 1.75 mg/kg in the test filed under Mus musculus [3]. Moreover, the Relative potency in the test on Mus musculus [2] is on record as 40.
Regarding `COc1ccc2c(c1)c(CC(=O)O)c(C)n2C(=O)c1ccc(Cl)cc1` [INDOMETHACIN], the median effective dose (ED50) was determined as 3 mg/kg with Rattus norvegicus [1] (Rattus norvegicus, po) and 1.16 mg/kg in the test filed under Mus musculus [3]. The Relative potency in the test on Mus musculus [2] is reported as 60; in the test on Rattus norvegicus [4] it was 16.
For `CC(C(=O)O)c1cc(C(=O)c2ccc(Cl)cc2)c2occc2c1` (stereo not drawn), the values for the Relative potency in the test with Mus musculus [2] and in the test with Rattus norvegicus [4] were 42.9 and 2, respectively.
For `O=C(O)Cc1cc2c(c(C(=O)c3ccccc3)c1)SCC2` the same measures were less than 1 and 0.6.
For `COc1ccc(C(=O)c2cc(CC(=O)O)cc3ccoc23)cc1` the same measures were 33 and 1.
Consider `CS(=O)(=O)c1ccc(C(=O)c2cc(CC(=O)O)cc3ccoc23)cc1`, for which, in the test with Mus musculus [2], the Relative potency was less than 1.
In the case of `CC(C(=O)O)c1cc(C(=O)c2ccc(C=O)cc2)c2occc2c1` (stereo not drawn), the Relative potency with Mus musculus [2] is reported as 45; with Rattus norvegicus [4], 1.3.
As for `CSc1ccc(C(=O)c2cc(CC(=O)O)cc3ccoc23)cc1` [TIFURAC], the ED50 with Rattus norvegicus [1] (Rattus norvegicus, po) was not below 90 mg/kg; in the test listed under Mus musculus [3], 1.2 mg/kg. Besides, the values for the Relative potency with Mus musculus [2] and with Rattus norvegicus [4] were 57 and 3, respectively.
With `CC(C(=O)O)c1cc(C(=O)c2ccccc2)c2occc2c1` (stereo not drawn), the Relative potency in the test with Mus musculus [2] amounted to 42.4; in the test on Rattus norvegicus [4], 1.8.
For `O=C(O)Cc1cc(C(=O)c2ccc(Cl)cc2)c2sccc2c1` the same measures were 7 and 1.5.
For `O=C(O)Cc1cc2c(c(C(=O)c3ccc(Cl)cc3)c1)SCC2` the same measures were 0.6 and 0.6.
For `O=C(O)Cc1cc(C(=O)c2ccc(Cl)cc2)c2occc2c1` the same measures were 33.9 and 0.6.
Turning to `O=C(O)Cc1cc(C(=O)c2ccccc2)c2occc2c1`, the Relative potency with Mus musculus [2] is 40; in the test with Rattus norvegicus [4], 1.
For `O=C(O)Cc1cc2c(c(C(=O)c3ccccc3)c1)OCC2` the same measures were 0.25 and 0.7.
For `O=C(O)Cc1cc2c(c(C(=O)c3ccc(Cl)cc3)c1)OCC2` the same measures were 7 and 0.8.
For `O=C(O)Cc1cc(C(=O)c2ccccc2)c2sccc2c1`, the Relative potency with Mus musculus [2] amounted to 0.4; with Rattus norvegicus [4], 0.6.
As for `CSc1ccc(C(=O)c2cc(C(C)C(=O)O)cc3ccoc23)cc1` (stereo not drawn), the ED50 with Rattus norvegicus [1] is not above 1 mg/kg. In addition, the Relative potency stood at 25 in the test on Mus musculus [2] and 18.6 in the test on Rattus norvegicus [4].
For `C[S+]([O-])c1ccc(C(=O)c2cc(CC(=O)O)cc3ccoc23)cc1` (stereo not drawn), the figures for the Relative potency in the test with Mus musculus [2] and in the test with Rattus norvegicus [4] were 7.5 and 1.8, respectively.
Turning to `CSc1ccc(C(=O)c2cc(CC(=O)O)cc3c2OCC3)cc1`, the Relative potency is 8 with Mus musculus [2] and 0.2 in the test on Rattus norvegicus [4].
